# Results from paper PMC9722229 (European journal of pharmacology, 2019).
# Where two headings read alike, the source gives them in different places.
# Assays:
# [1] = biological target: hERG channel (Homo sapiens, UniProt Q12809)
# [2] = biological target: DAT (Rattus norvegicus, UniProt P23977); experiment: Inhibition of [3H]DA uptake in rat striatum synaptosomes; format: biochemical
# [3] = biological target: SERT (Rattus norvegicus, UniProt P31652); experiment: Inhibition of [3H]5-HT uptake in rat cerebral cortex synaptosomes; format: biochemical
# [4] = biological target: cloned human DAT (Homo sapiens, UniProt Q01959); experiment: Inhibition of [3H]DA uptake in HEK 293 cells expressing cloned human transporter; format: cell-based
# [5] = biological target: cloned human SERT (Homo sapiens, UniProt P31645); format: cell-based
# [6] = biological target: cloned human NET (Homo sapiens, UniProt P23975); experiment: cell-based; format: cell-based
# [7] = biological target: D1 (Homo sapiens, UniProt P21728); experiment: NIMH PDSP receptor binding assay; details: read-out: % Inhibition of Binding at 10 μM D-578
# [8] = biological target: D2 (Homo sapiens, UniProt P14416); experiment: NIMH PDSP receptor binding assay
# [9] = biological target: D3 (Homo sapiens, UniProt P35462); experiment: NIMH PDSP receptor binding assay
# [10] = biological target: D4 (Homo sapiens, UniProt P21917); experiment: NIMH PDSP receptor binding assay; details: read-out: % Inhibition of Binding at 10 μM D-578
# [11] = biological target: D5 (Homo sapiens, UniProt P21918); experiment: NIMH PDSP receptor binding assay; details: read-out: % Inhibition of Binding at 10 μM D-578
# [12] = biological target: 5HT1a (Homo sapiens, UniProt P08908); experiment: NIMH PDSP receptor binding assay; details: read-out: % Inhibition of Binding at 10 μM D-578
# [13] = biological target: 5HT1b (Homo sapiens, UniProt P28222); experiment: NIMH PDSP receptor binding assay; details: read-out: % Inhibition of Binding at 10 μM D-578
# [14] = biological target: 5HT1d (Homo sapiens, UniProt P28221); experiment: NIMH PDSP receptor binding assay
# [15] = biological target: 5HT2a (Homo sapiens, UniProt P28223); experiment: NIMH PDSP receptor binding assay
# [16] = biological target: 5HT2b (Homo sapiens, UniProt P41595); experiment: NIMH PDSP receptor binding assay
# [17] = biological target: 5HT2c (Homo sapiens, UniProt P28335); experiment: NIMH PDSP receptor binding assay
# [18] = biological target: 5HT3 (Homo sapiens, UniProt P46098); experiment: NIMH PDSP receptor binding assay; details: read-out: % Inhibition of Binding at 10 μM D-578
# [19] = biological target: 5HT5a (Homo sapiens, UniProt P47898); experiment: NIMH PDSP receptor binding assay; details: read-out: % Inhibition of Binding at 10 μM D-578
# [20] = biological target: 5HT6 (Homo sapiens, UniProt P50406); experiment: NIMH PDSP receptor binding assay; details: read-out: % Inhibition of Binding at 10 μM D-578
# [21] = biological target: 5HT7 (Homo sapiens, UniProt P34969); experiment: NIMH PDSP receptor binding assay; details: read-out: % Inhibition of Binding at 10 μM D-578
# [22] = system: GABA A; experiment: NIMH PDSP receptor binding assay; details: [3H]Muscimol, mean of 4 determinations
# [23] = biological target: Alpha1A (Homo sapiens, UniProt P35348); experiment: NIMH PDSP receptor binding assay; details: read-out: % Inhibition of Binding at 10 μM D-578
# [24] = biological target: Alpha1B (Homo sapiens, UniProt P35368); experiment: NIMH PDSP receptor binding assay; details: read-out: % Inhibition of Binding at 10 μM D-578
# [25] = biological target: Alpha1D (Homo sapiens, UniProt P25100); experiment: NIMH PDSP receptor binding assay; details: read-out: % Inhibition of Binding at 10 μM D-578
# [26] = biological target: Alpha2A (Homo sapiens, UniProt P08913); experiment: NIMH PDSP receptor binding assay; details: read-out: % Inhibition of Binding at 10 μM D-578
# [27] = biological target: Alpha2B (Homo sapiens, UniProt P18089); experiment: NIMH PDSP receptor binding assay; details: read-out: % Inhibition of Binding at 10 μM D-578
# [28] = biological target: Alpha2C (Homo sapiens, UniProt P18825); experiment: NIMH PDSP receptor binding assay
# [29] = biological target: Beta1 (Homo sapiens, UniProt P08588); experiment: NIMH PDSP receptor binding assay; details: read-out: % Inhibition of Binding at 10 μM D-578
# [30] = biological target: Beta2 (Homo sapiens, UniProt P07550); experiment: NIMH PDSP receptor binding assay
# [31] = biological target: Beta3 (Homo sapiens, UniProt P13945); experiment: NIMH PDSP receptor binding assay
# [32] = system: BZP Rat Brain Site; experiment: NIMH PDSP receptor binding assay; details: 3H-Flunitrazepam, mean of 4 determinations
# [33] = biological target: δ-opioid (Homo sapiens, UniProt P41143); experiment: NIMH PDSP receptor binding assay; details: read-out: % Inhibition of Binding at 10 μM D-578
# [34] = biological target: κ-opioid (Homo sapiens, UniProt P41145); experiment: NIMH PDSP receptor binding assay
# [35] = biological target: H1 (Homo sapiens, UniProt P35367); experiment: NIMH PDSP receptor binding assay; details: read-out: % Inhibition of Binding at 10 μM D-578
# [36] = biological target: H2 (Homo sapiens, UniProt P25021); experiment: NIMH PDSP receptor binding assay
# [37] = biological target: H3 (Homo sapiens, UniProt Q9Y5N1); experiment: NIMH PDSP receptor binding assay; details: read-out: % Inhibition of Binding at 10 μM D-578
# [38] = biological target: H4 (Homo sapiens, UniProt Q9H3N8); experiment: NIMH PDSP receptor binding assay; details: read-out: % Inhibition of Binding at 10 μM D-578
# [39] = biological target: μ-Opioid (Homo sapiens, UniProt P35372); experiment: NIMH PDSP receptor binding assay; details: read-out: % Inhibition of Binding at 10 μM D-578
# [40] = biological target: M1 (Homo sapiens, UniProt P11229); experiment: biochemical; details: read-out: % Inhibition of Binding at 10 μM D-578
# [41] = biological target: M2 (Homo sapiens, UniProt P08172); experiment: biochemical; details: read-out: % Inhibition of Binding at 10 μM D-578
# [42] = biological target: M3 (Homo sapiens, UniProt P20309); experiment: biochemical; details: read-out: % Inhibition of Binding at 10 μM D-578
# [43] = biological target: M4 (Homo sapiens, UniProt P08173); experiment: biochemical; format: binding
# [44] = biological target: M5 (Homo sapiens, UniProt P08912); experiment: biochemical; format: binding
# [45] = biological target: PBR (Rattus norvegicus, UniProt P16257); experiment: NIMH PDSP receptor binding assay; details: read-out: % Inhibition of Binding at 10 μM D-578
# [46] = biological target: mGlur5 (Rattus norvegicus, UniProt P31424); experiment: NIMH PDSP receptor binding assay; details: read-out: % Inhibition of Binding at 10 μM D-578
# [47] = biological target: Oxytocin (Homo sapiens, UniProt P30559); experiment: NIMH PDSP receptor binding assay
# [48] = biological target: V1A (Homo sapiens, UniProt P37288); experiment: NIMH PDSP receptor binding assay; details: read-out: % Inhibition of Binding at 10 μM D-578
# [49] = biological target: V1B (Homo sapiens, UniProt P47901); experiment: NIMH PDSP receptor binding assay; details: read-out: % Inhibition of Binding at 10 μM D-578
# [50] = biological target: V2 (Homo sapiens, UniProt P30518); experiment: NIMH PDSP receptor binding assay; details: read-out: % Inhibition of Binding at 10 μM D-578
# [51] = system: immobility in the forced swimming test; experiment: Forced swimming test in rats after oral administration; format: in vivo, rat; details: for Immobility in the rat forced swimming test compared to vehicle: sub-chronic, 1 h before test, mesylate salt
# Outline: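 Male Sprague-Dawley rats (200-225 g), naive, used once, were given a Porsolt two-session test. The pretest was a 15 min swim and the test a 5 min swim 24 h later, in a 24.5 × 35.5 cm cylinder with 22 cm water at 24-25 °C. Mesylate salt in 3% β-hydroxypropyl cyclodextrin/saline was given p.o. 15 min after pretest and 1 h before test. Blinded video scoring of immobility; one-way ANOVA.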
# [52] = system: locomotor activity; experiment: Locomotor activity test; format: in vivo, rat; details: 25 mg/kg oral, rats, up to 120 min
# Outline: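 Sprague-Dawley rats were acclimated for 1 h in automated activity chambers, then dosed by oral gavage with test compound (25 mg/kg) or vehicle. Distance travelled was recorded for 2 h after dosing, matching the forced-swim timing. n = 4-7 rats/group.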
# [53] = system: conditioned fear behavior; experiment: Single prolonged stress; format: in vivo, rat; details: SPS rats, D-578 10 mg/kg, paroxetine 5 mg/kg; for Freezing behavior during the extinction retention session (SPS-induced deficit) / Freezing behavior during the extinction session (SPS-induced deficit): i.p. 90 min prior to each session; for Shock reactivity during acquisition compared to the control group: i.p., five 1 mA shocks
# [54] = Oral absorption and brain penetration; format: in vivo; details: unpublished data
# [55] = read-out: % Inhibition of Binding at 10 μM D-578
# Chain of hERG channel (Q12809 whole entry): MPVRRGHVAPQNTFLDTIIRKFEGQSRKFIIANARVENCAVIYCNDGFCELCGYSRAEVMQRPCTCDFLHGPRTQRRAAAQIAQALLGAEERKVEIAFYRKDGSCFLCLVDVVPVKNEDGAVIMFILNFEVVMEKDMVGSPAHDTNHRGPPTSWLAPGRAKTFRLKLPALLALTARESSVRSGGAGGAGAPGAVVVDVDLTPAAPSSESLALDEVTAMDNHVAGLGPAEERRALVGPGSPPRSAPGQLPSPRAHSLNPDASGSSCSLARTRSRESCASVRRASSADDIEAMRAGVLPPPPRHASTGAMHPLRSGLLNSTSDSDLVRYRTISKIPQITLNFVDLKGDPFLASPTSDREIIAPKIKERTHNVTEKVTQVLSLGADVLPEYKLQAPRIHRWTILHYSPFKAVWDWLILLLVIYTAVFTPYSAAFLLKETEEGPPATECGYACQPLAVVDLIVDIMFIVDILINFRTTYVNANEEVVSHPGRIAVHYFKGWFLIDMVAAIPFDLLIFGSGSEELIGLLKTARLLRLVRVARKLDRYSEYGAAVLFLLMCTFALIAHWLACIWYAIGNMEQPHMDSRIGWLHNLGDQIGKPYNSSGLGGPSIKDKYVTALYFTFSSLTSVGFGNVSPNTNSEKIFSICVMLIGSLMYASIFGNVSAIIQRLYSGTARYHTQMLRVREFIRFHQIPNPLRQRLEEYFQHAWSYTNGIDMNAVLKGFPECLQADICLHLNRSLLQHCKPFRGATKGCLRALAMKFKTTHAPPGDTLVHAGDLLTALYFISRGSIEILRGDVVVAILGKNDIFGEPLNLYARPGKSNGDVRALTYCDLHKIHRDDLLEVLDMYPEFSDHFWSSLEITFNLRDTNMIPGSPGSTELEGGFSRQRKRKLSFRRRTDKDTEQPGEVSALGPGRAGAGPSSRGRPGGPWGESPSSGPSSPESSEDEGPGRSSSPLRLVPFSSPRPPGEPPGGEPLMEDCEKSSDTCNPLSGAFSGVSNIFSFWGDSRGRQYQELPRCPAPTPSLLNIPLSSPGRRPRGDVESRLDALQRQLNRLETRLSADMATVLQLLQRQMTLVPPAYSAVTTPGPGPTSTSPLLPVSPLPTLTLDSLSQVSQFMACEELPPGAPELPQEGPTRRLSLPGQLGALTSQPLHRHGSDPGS
# Chain of D2 (P14416 whole entry): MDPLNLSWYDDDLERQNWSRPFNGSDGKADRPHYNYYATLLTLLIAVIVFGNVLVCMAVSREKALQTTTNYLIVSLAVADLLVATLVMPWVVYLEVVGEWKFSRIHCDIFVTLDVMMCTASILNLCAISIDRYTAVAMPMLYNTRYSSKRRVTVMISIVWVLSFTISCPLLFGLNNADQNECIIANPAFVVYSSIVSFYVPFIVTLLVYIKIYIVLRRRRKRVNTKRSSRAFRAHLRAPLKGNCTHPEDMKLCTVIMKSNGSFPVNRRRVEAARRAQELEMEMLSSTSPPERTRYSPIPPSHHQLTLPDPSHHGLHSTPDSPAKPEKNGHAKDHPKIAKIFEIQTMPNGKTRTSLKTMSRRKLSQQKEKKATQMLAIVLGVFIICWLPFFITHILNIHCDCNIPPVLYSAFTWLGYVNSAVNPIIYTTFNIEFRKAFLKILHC
# Chain of 5HT1d (P28221 whole entry): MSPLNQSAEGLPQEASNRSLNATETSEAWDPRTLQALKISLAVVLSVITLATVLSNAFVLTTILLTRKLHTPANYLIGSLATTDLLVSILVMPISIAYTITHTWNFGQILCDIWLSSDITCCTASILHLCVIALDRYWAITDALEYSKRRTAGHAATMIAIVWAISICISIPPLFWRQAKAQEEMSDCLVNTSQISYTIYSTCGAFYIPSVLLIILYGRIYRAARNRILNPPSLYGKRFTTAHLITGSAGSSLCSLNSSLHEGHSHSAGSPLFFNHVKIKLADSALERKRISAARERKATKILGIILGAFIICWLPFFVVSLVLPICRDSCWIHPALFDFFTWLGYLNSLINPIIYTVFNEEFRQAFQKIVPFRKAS
# Chain of D3 (P35462 whole entry): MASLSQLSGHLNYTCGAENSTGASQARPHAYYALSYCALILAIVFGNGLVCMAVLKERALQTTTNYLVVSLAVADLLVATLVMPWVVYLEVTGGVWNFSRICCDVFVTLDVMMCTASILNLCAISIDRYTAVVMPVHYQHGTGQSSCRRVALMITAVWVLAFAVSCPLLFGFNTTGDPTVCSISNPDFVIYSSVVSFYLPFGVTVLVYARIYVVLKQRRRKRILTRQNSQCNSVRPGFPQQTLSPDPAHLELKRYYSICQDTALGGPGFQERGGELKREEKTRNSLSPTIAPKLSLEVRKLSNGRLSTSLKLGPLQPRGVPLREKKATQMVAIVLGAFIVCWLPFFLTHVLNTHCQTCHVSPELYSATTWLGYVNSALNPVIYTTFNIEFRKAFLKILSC
# Chain of 5HT2a (P28223 whole entry): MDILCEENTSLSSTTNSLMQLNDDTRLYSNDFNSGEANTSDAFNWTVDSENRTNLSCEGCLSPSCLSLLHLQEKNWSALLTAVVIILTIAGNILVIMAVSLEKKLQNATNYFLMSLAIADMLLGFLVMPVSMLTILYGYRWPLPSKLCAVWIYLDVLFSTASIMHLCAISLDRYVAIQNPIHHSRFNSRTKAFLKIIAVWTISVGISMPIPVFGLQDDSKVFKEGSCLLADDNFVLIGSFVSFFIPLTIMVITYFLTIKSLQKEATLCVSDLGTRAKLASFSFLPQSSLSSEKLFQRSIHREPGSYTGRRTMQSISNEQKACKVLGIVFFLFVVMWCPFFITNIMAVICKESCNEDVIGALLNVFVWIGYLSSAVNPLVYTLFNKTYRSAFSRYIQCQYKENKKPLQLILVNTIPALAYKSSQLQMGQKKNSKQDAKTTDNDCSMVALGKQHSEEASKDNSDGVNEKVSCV
# Chain of H2 (P25021 whole entry): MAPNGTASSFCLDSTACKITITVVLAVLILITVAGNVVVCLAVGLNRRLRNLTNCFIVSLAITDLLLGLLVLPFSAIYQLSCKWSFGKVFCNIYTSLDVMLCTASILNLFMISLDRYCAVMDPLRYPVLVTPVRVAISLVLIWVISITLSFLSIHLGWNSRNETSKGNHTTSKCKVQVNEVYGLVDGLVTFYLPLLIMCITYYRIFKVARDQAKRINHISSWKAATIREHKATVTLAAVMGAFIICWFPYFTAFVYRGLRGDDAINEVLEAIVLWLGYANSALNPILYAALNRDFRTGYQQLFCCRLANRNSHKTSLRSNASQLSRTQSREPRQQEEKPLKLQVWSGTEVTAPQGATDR
# Chain of M4 (P08173 whole entry): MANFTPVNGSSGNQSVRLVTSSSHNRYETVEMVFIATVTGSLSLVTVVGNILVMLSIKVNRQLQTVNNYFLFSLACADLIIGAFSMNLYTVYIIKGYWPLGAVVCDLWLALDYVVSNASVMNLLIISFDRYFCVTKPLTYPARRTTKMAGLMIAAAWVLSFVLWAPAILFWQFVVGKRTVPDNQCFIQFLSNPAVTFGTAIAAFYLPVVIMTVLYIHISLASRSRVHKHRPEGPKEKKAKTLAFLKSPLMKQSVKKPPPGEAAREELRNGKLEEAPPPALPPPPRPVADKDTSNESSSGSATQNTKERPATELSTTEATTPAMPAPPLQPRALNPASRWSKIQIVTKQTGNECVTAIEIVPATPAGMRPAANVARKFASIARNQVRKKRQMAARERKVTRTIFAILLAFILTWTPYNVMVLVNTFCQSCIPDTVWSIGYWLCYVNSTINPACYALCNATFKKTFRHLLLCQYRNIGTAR
# Chain of Beta3 (P13945 whole entry): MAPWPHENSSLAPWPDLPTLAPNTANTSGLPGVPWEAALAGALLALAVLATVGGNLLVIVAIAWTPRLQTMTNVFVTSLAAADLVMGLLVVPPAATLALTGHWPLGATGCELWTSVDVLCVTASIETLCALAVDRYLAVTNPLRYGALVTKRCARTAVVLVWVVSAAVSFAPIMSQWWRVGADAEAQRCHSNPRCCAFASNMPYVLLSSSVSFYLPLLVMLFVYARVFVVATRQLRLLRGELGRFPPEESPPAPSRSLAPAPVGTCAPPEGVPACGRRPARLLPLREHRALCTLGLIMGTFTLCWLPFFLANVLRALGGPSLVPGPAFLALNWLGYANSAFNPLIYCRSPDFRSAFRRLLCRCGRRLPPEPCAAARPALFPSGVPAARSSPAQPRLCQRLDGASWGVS
# Chain of κ-opioid (P41145 whole entry): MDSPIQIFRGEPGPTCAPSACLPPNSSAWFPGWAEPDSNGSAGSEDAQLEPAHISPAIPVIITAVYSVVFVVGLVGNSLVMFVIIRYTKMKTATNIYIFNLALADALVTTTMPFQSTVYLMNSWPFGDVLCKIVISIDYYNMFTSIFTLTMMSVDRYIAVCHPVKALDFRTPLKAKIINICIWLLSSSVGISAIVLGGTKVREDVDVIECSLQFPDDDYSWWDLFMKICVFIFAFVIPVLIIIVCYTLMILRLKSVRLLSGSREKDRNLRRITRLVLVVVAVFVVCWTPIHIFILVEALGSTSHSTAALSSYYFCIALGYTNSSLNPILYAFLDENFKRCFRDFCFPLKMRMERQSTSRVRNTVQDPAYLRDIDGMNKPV
# Chain of Alpha2C (P18825 whole entry): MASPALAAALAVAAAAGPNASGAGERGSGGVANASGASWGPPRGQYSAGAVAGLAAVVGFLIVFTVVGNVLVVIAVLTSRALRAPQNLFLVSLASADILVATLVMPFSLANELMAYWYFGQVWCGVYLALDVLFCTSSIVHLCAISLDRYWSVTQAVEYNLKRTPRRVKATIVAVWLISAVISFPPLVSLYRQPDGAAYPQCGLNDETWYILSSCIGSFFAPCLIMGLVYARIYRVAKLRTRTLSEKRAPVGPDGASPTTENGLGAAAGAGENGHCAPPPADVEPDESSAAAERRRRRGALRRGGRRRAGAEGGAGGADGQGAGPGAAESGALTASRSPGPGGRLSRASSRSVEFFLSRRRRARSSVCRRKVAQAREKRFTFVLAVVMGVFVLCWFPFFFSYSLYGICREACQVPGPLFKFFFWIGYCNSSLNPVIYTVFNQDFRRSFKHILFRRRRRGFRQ
structure (smiles),measurement,setting,value
"COc1cc(N)c(Cl)cc1C(=O)NC1CCN(CCCOc2ccc(F)cc2)CC1OC (stereo not shown) [Cisapride, reference compound]",Hill Slope,[1]; human,1.01 ± 0.07
"Nc1nc2ccc(CN[C@@H]3CO[C@H](C(c4ccc(F)cc4)c4ccc(F)cc4)C[C@H]3O)cc2s1 [D-578, (2S,4R,5R)-5-(((2-aminobenzo[d]thiazol-6-yl)methyl)amino)-2-(bis(4-fluorophenyl)methyl)tetrahydro-2H-pyran-4-ol]",Ki,[2],16.2 ± 2 nM
same,Ki,[3],16.2 ± 1.5 nM
same,Ki,[4],29.6 ± 6.95 nM
same,Ki,[5],20.6 ± 3.8 nM
same,Ki,[6],6.1 ± 1.14 nM
same,Times more potent at NET compared to DAT and SERT,[6]; cloned human transporters,3-4 times
same,inhibition at 10 µM,[7],11%
same,Ki,[8],773 nM
same,inhibition at 10 µM,[8]; [55],62.3%
same,Ki,[9],2610 nM
same,inhibition at 10 µM,[9]; [55],56.4%
same,inhibition at 10 µM,[10],20.9%
same,inhibition at 10 µM,[11],37.4%
same,inhibition at 10 µM,[12],19.9%
same,inhibition at 10 µM,[13],13.6%
same,Ki,[14],702 nM
same,inhibition at 10 µM,[14]; [55],72%
same,Ki,[15],1640 nM
same,inhibition at 10 µM,[15]; [55],62.5%
same,Ki,[16],425 nM
same,inhibition at 10 µM,[16]; [55],80.3%
same,Ki,[17],73 nM
same,inhibition at 10 µM,[17]; [55],96.3%
same,inhibition at 10 µM,[18],8.5%
same,inhibition at 10 µM,[19],35.2%
same,inhibition at 10 µM,[20],12.8%
same,inhibition at 10 µM,[21],28.9%
same,% Inhibition of Binding at 10 μM D-578,[22],2.3%
same,inhibition at 10 µM,[23],18.6%
same,inhibition at 10 µM,[24],38.3%
same,inhibition at 10 µM,[25],24.7%
same,inhibition at 10 µM,[26],22.6%
same,inhibition at 10 µM,[27],6.3%
same,Ki,[28],2010 nM
same,inhibition at 10 µM,[28]; [55],72%
same,inhibition at 10 µM,[29],45.6%
same,Ki,[30],> 10000 nM
same,inhibition at 10 µM,[30]; [55],59.4%
same,Ki,[31],2700 nM
same,inhibition at 10 µM,[31]; [55],59.8%
same,% Inhibition of Binding at 10 μM D-578,[32],28.8%
same,inhibition at 10 µM,[33],24.1%
same,Ki,[34],1390 nM
same,inhibition at 10 µM,[34]; [55],68.9%
same,inhibition at 10 µM,[35],11%
same,Ki,[36],42 nM
same,inhibition at 10 µM,[36]; [55],94.1%
same,inhibition at 10 µM,[37],19.6%
same,inhibition at 10 µM,[38],2.4%
same,inhibition at 10 µM,[39],11.7%
same,inhibition at 10 µM,[40],97.2%
same,inhibition at 10 µM,[41],20.9%
same,inhibition at 10 µM,[42],7.5%
same,Ki,[43],> 10000 nM
same,inhibition at 10 µM,[43]; [55],55%
same,Ki,[44],> 10000 nM
same,inhibition at 10 µM,[44]; [55],84.4%
same,inhibition at 10 µM,[45],10.6%
same,inhibition at 10 µM,[46],52.8%
same,Ki,[47],> 10000 nM
same,inhibition at 10 µM,[47]; [55],53.1%
same,inhibition at 10 µM,[48],44.6%
same,inhibition at 10 µM,[49],7.8%
same,inhibition at 10 µM,[50],21%
same,Immobility in the rat forced swimming test compared to vehicle,[51]; 10 mg/kg p.o.,significantly reduced
same,Immobility in the rat forced swimming test compared to vehicle,[51]; 15 mg/kg p.o.,significantly reduced
same,Reduction of immobility compared to control,"[51]; 25 mg/kg PO, forced swimming test in rats",greater than 90%
same,Immobility in the rat forced swimming test compared to vehicle,[51]; 25 mg/kg p.o.,marked reduction of immobility
same,"Locomotor activity, distance travelled vs vehicle",[52],not significantly different from vehicle
same,Freezing behavior during the extinction retention session (SPS-induced deficit),[53],froze significantly less
same,Freezing behavior during the extinction session (SPS-induced deficit),[53],froze less
same,Shock reactivity during acquisition compared to the control group,[53],no effect
same,Oral absorption and brain penetration,[54],gets absorbed orally and penetrates into the brain well
same,Inhibition of the hERG channel (in words),[1]; Thallium flux assay,almost no inhibition
same,Hill Slope,"[1]; Tl+ flux assay, inhibition of hERG channel",1.471 ± 0.23
"Fc1ccc([C@@H]2CCNC[C@H]2COc2ccc3c(c2)OCO3)cc1 [paroxetine, reference compound]",Freezing behavior during the extinction retention session (SPS-induced deficit),[53],did not reverse
same,Freezing behavior during the extinction session (SPS-induced deficit),[53],did not reverse
same,Shock reactivity during acquisition compared to the control group,[53],no effect
